PfM18AAP inh: PfM18AAP enzyme inhibition. recombinant PfM18AAP, H-Glu-NHMec fluorogenic cleavage. inhibition, % at 7.35 µM. 290,000 compounds, 1.2% hits;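 active = inhibition above the campaign mean inhibition over all tested compounds plus 3 SD, cut at about 28% in these data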;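 note: 0% = plate median of test compound wells and 100% = 2 mM ZnCl2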
SUMO HTRF inh: SUMOylation inhibition; inhibition, % at 35 µM; 290,000 compounds, 0.36% hits; AID 2006; P63279; HTRF SUMOylation assay, SAE1/SAE2 + UBC9, in vitro; in the data active = inhibition above about 50%, passing the limit was not always enough
PfGluPho inh: PfG6PD (Plasmodium falciparum) enzyme inhibition; PfGluPho enzyme, NADPH resazurin-diaphorase fluorescence; inhibition, % at 20 µM; 350,000 compounds, 0.78% hits; AID 504690;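 active = inhibition reaching at least a set limit at 20 µM in the primary screen, cut at about 59% in these data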;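 note: 0% = DMSO wells with substrate and 100% = DMSO wells lacking glucose-6-phosphate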
APOBEC3G inh: blocks human APOBEC3G single-stranded DNA deamination | inhibition, % at 20 µM | recombinant A3G, ssDNA deamination FAM/TAMRA fluorescence | 330,000 compounds, 0.28% hits | Q9HC16;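 active = inhibition of at least 40% at 20 µM, with no more than 30% in the related APOBEC3A deaminase screen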;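 note: plate controls were DMSO wells with A3G for no effect and wells lacking A3G enzyme for full effect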
A3A deaminase: blocks human APOBEC3A ssDNA deamination. 330,000 compounds, 0.41% hits. P31941. inhibition, % at 20 µM. recombinant A3A, FAM/TAMRA ssDNA deamination fluorescence;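 active = at least 40% inhibition at 20 µM here, with at most 30% in a related deaminase screen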;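 note: plate controls were A3A with DMSO for no effect and wells lacking A3A enzyme for full effect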
HKDC1 inhibitor: HKDC1 (human) hexokinase inhibition; Q2TB90; 340,000 compounds, 0.16% hits; recombinant HKDC1, G6PDH/diaphorase resazurin coupled fluorescence; inhibition, % at 20 µM; AID 493160;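 active = inhibition above about 35% when tested at 20 µM, limit read from the data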;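 note: plate controls were DMSO wells with enzyme for no effect and DMSO wells lacking enzyme for full effect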
Target sequence (Q2TB90 whole entry, looked up): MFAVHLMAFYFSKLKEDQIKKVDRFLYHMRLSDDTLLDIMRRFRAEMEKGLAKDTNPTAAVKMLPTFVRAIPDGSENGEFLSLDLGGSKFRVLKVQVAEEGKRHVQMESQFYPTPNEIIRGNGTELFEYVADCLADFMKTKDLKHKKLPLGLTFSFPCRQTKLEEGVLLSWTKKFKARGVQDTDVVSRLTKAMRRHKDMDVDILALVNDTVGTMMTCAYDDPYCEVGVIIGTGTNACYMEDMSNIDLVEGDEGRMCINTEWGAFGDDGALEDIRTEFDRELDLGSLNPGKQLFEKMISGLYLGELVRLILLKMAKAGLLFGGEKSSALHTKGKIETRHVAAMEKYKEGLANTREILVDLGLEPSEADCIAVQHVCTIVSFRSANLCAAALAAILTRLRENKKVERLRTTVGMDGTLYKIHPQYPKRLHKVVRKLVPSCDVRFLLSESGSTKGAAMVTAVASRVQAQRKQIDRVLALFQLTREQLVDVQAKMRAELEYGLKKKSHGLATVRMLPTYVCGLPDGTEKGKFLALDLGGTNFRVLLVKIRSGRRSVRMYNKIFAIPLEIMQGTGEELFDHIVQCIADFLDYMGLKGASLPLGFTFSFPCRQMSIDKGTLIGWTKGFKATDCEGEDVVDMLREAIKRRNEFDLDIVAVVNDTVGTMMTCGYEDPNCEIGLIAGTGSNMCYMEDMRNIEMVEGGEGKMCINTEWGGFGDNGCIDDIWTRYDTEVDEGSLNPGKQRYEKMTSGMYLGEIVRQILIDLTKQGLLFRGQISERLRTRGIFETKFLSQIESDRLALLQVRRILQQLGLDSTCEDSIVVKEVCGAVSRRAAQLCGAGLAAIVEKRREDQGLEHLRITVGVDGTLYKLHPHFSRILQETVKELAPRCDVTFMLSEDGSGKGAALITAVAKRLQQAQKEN
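test system = in-house recombinant HK5 (HKDC1) enzyme | amount = HKDC1 at 5 µg/mL | control set = DMSO-enzyme wells negative, buffer-substituted wells positive | compound = one dose of 20 µM, 1% DMSO | schedule = reaction time 90 min, room temperature, protected from light | technique = resorufin fluorescence at 613 nm | reagent = glucose with 1 mM ATP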
A3A conf: APOBEC3A (human) deaminase inhibition, confirmed. shares compounds with A3A deaminase. recombinant A3A, ssDNA deaminase UDG fluorescence assay. inhibition, % at 20 µM. 1,400 compounds, 63% hits;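 active = inhibition reaching a set limit, 80% of the first screen's cutoff, at 20 µM in any replicate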;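 note: plate controls were DMSO wells with A3A for no effect and wells lacking A3A enzyme for full effect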
UDG ctr A3A: UDG inhibition in APOBEC3A counter-screen; shares compounds with A3A deaminase; UDG counterscreen, FAM/TAMRA uracil oligo fluorescence; inhibition, % at 20 µM; 1,000 tested, under 10 active; AID 504714; call rule not given here
Starred values were filed as active, the others as inactive; x = no result given. Only some compounds are listed: those with a hit (about 2.4% of all), similar ones and a draw of the others.

SMILES | PfM18AAP inh | SUMO HTRF inh | PfGluPho inh | APOBEC3G inh | A3A deaminase | HKDC1 inhibitor | A3A conf | UDG ctr A3A
CC[n+]1c(C)cc(C)n1-c1ccccc1 | -3.4 | 4.8 | -20.7 | 14.4 | 93.2* | -0.6 | 75.3* | 2.9
CN(C)c1ccc(/C=N\Nc2ccccn2)cc1 | -4.5 | -7.3 | 22.0 | -8.2 | -6.2 | -4.9 | x | x
CC(=O)Nc1ccc2c(COC(=O)CC3Sc4ccccc4NC3=O)cc(=O)oc2c1 (stereo not given) | 0.2 | 27.4 | -11.1 | 16.2 | 50.0* | 1.7 | 50.9* | 4.8
Nc1c(C(=O)Nc2ccccc2)sc2nc(N3CCOCC3)c3c(c12)CCCC3 | x | x | 50.4 | x | x | x | x | x
CCCCC1(C)OC(=O)C(=Cc2ccc(-c3ccc(Cl)c(C(=O)O)c3)o2)C(=O)O1 (stereo not given) | 25.4 | 26.2 | 37.9 | 26.2 | 54.6* | 14.2 | 30.0* | 0.6
COCCCn1c(=N)c(C(=O)NC2CCCCC2)cc2c(=O)n3ccccc3nc21 | 6.6 | 19.7 | 7.2 | -0.6 | -0.9 | 5.5 | x | x
COCCCNC(=O)CN(Cc1ccccc1)S(=O)(=O)c1ccccc1 | 0.3 | 1.6 | -2.9 | -5.6 | -4.4 | 2.6 | x | x
O=C(CSc1nnc(NC(=O)c2ccccc2C(=O)O)s1)Nc1ccccc1Cl | 3.5 | 8.6 | -16.4 | 11.1 | 60.3* | -5.9 | 46.5* | -3.3
CCCCNC(=S)NNC(=O)c1sccc1C | 15.5 | -24.3 | 2.4 | 2.1 | 1.8 | -8.0 | x | x
CC1=CC(C)(C)Nc2cc(C)c(C)cc21 | 0.5 | 10.4 | 2.1 | -9.2 | -6.0 | 3.5 | x | x
COc1ccc(C2(C)NC(=O)N(Cc3cc(Cl)cc4c3OCOC4)C2=O)cc1OC (stereo not given) | -10.0 | 9.7 | -16.2 | -1.6 | 3.4 | -5.1 | x | x
Cc1nn(Cc2ccc(F)cc2)c(C)c1NC(=O)c1cc2ncc(Br)cn2n1 | 1.9 | -5.3 | 3.0 | 4.3 | 40.7* | -4.0 | 26.4 | x
C[N+]1(C2CCC3CCCC2C3O)CCCC1 (stereo not given) | -6.6 | 2.3 | -5.5 | 9.9 | 59.1* | 1.6 | 73.8* | -0.5
CCOCc1cnc(C)nc1NCC(=O)c1c(C)[nH]c2ccccc12 | 3.5 | 11.3 | -4.4 | 19.3 | 36.2 | -2.9 | x | x
Nc1ccc(C(=O)Oc2ccc([N+](=O)[O-])cc2)cc1 | 6.0 | 20.3 | -5.1 | -13.1 | -3.6 | -0.5 | x | x
CC(C)CCNC(=O)c1ccc2c(c1)N(C)C(=O)c1ccccc1S2 | 0.2 | -13.9 | -14.8 | -7.2 | 0.0 | -0.6 | x | x
Cc1noc(C)c1CSCC(=O)Nc1nc2ccc(S(C)(=O)=O)cc2s1 | x | x | -5.8 | 2.1 | 44.3* | -0.2 | 14.8 | x
O=C(N/N=C/c1ccc(-c2ccccc2C(=O)O)o1)c1cccs1 | 12.8 | 3.5 | -12.9 | 19.7 | 45.9* | 5.7 | 37.8* | -3.4
O=C(Nc1ccc(S(=O)(=O)N2CCCC2)cc1)C1CC(=O)N(c2ccccc2)C1 (stereo not given) | -0.9 | 7.8 | 9.3 | 9.1 | 71.5* | 11.0 | 27.7 | x
CSCCOC(=O)c1[nH]c2c(c1C)C(=O)CC(c1ccco1)C2 (stereo not given) | -10.2 | 10.1 | 23.1 | 22.3 | 43.8* | 0.9 | 39.2* | 0.4
CC1CCC/C(=N/NC(=O)c2ccccc2-n2cccc2)C1 (stereo not given) | -4.4 | 16.8 | -1.1 | 16.3 | 53.3* | -6.9 | 12.7* | -2.8
O=C1CC(Sc2nnc(-c3ccccc3)o2)C(=O)N1c1ccccc1 (stereo not given) | -117.0 | -10.3 | -4.9 | 5.0 | -1.9 | 2.6 | x | x
CCOP(=O)(OCC)C(Nc1cccc(C(F)(F)F)c1)c1ccc(C)cc1 (stereo not given) | 4.5 | -9.5 | 21.4 | -5.2 | 2.1 | -1.6 | x | x
CCn1nc(NC(C)=O)c2cc3cccc(C)c3nc21 | 2.1 | 1.4 | 13.6 | 14.1 | 76.5* | 0.2 | 64.5* | -3.5
Cc1ccc(N2C(=O)CS(=O)C(c3ccccc3)C2=O)cc1C (stereo not given) | -57.0 | -11.8 | 38.9 | 15.9 | -1.6 | 21.0 | x | x
COc1cccc(-c2nnc(SCC(=O)N(C(C)C)C(C)C)o2)c1 | 1.5 | 0.8 | -2.7 | -11.7 | -4.4 | 7.0 | x | x

Screening results deposited in PubChem BioAssay by several laboratories.
